Data: ChEMBL document CHEMBL2424551, “Synthesis, in vitro evaluation and molecular modelling of naphthalimide analogue as anticancer agents” (2013)
Active and inactive are the calls of the source. No cut-off for these calls is given here.

Columns and labels:
DNA [1] = assay: Binding affinity to calf thymus DNA assessed as DNA intercalation at 50 uM by fluorescence spectrophotometry; format: nucleic-acid assay; details: Bos taurus
Method in brief: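 Fluorescence titration: increasing ct-DNA added to compound in phosphate buffer (pH 7.0); decrease in emission band at 500 nm monitored; binding constant derived from titration data by Benesi–Hildebrand method.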

DNA [2] = assay: Binding affinity to calf thymus DNA assessed as change in melting temperature by thermal denaturation assay; format: nucleic-acid assay; details: Bos taurus
DNA [3] = assay: Binding affinity to calf thymus DNA assessed as DNA intercalation at 50 uM by UV-visible spectrophotometry; format: nucleic-acid assay; details: Bos taurus
Method in brief: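 ct-DNA titrated (4–100 µM) into phosphate-buffered solution (pH 7.0) of compound at 50 µM; absorption spectra recorded by UV–visible spectrophotometry, tracking band shift and hypochromism.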

HCC 2998 = assay: Growth inhibition of human HCC2998 cells at 10 uM after 48 hrs by SRB assay; format: functional
Method in brief: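 Cells grown in RPMI 1640 with 5% FBS and 2 mM L-glutamine, plated at 5000–40,000 cells/well by doubling time and preincubated 24 h (37 °C, 5% CO2); a time-zero plate is TCA-fixed. Single dose added, then 48 h incubation. Fixed with cold TCA, stained with 0.4% SRB, dye solubilized in 10 mM Tris base, absorbance at 515 nm; percent growth vs time-zero and untreated control.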

Nc1ccc(Sc2ccc3c4c2cccc4c(=O)n2c4ccccc4nc32)cc1
Activity (DNA [1]): Active
ΔTm (DNA [2]): 8.2 °C
Activity (DNA [3]): Active

O=c1[nH]cc(F)c(=O)[nH]1 [FLUOROURACIL]
growth inhibition (GI) (HCC 2998): Active
